Shn3 inh set2: reduces Shn3 3'UTR luciferase signal in osteoblasts | Clone20 osteoblast Shn3 3'UTR firefly luciferase, 24 h | inhibition, % at 12.5 µM | 360,000 compounds, 0.52% hits;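 active = mean inhibition of at least 75% with every replicate also reaching 75%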;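 note: 0% = median of neutral control wells and 100% = pilot-screen positive control compound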
PAX8 reporter: lowers PAX8-driven luciferase in RMG-I cells. inhibition, % at 12.6 µM. 360,000 compounds, 1.2% hits. RMG-I TPO-luciferase reporter, SteadyGlo, 24 h;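 active = mean replicate inhibition at least 60% with every replicate also reaching 60%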;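 note: luciferase light reporting Pax8 driven TPO promoter activity; plate controls were median of neutral control wells for no effect and mitoxantrone controls for full effect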
FN deposition inh: fibronectin deposition inhibition | AH1F fibroblasts, Alexa488-fibronectin deposition fluorescence, overnight | AID 743247 | 350,000 compounds, 0.086% hits | inhibition, % at 12.6 µM;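 active = mean inhibition across replicates of 30% or more, regardless of how many single replicates reach that level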;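 note: positive control wells lacked labelled fibronectin entirely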
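Assay system: AH1F fibroblast monolayer, labelled fibronectin deposition. Amount: 10000 cells per well. Also added: labelled fibronectin 24 nM. Compound: single-point pinned compound. Incubation: cell attachment 1 h, compound and FN exposure overnight. Detection: fluorescence after three HBSS washes, excitation 485 nm, emission 525 nm. Read-out: inhibition of fibronectin deposition signal.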
EWS-Fli inh: EWS/Fli transcriptional activity inhibition | A673 NR0B1-luciferase reporter, viability-normalised | inhibition, % at 12.6 µM | 350,000 compounds, 0.67% hits;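 active = mean inhibition of at least 50% after viability correction, with every replicate also passing that limit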;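 note: firefly luciferase signal divided by Alamar Blue viability fluorescence both relative to DMSO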
aSyn 5UTR inh: 5' untranslated region of α-synuclein, MLPCN primary screen. alpha-synuclein 5'UTR reporter, inhibitor activity. inhibition, % (tested at 7.5 µM). 300,000 compounds, 0.82% hits. AID 1813; in the data active = inhibition above about 60%;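 note: H4 neuroglioblastoma cells stably carrying SNCA 5'UTR luciferase fusion; 0% = DMSO wells and 100% = positive control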
LMP1 NFkB inh: inhibitors of Epstein-Barr LMP1-induced NF-kappaB reporter. LMP1-induced NF-kappaB luciferase reporter cells, luminescence. inhibition, % at 12.5 µM. 350,000 compounds, 0.69% hits; in the data active = inhibition above about 41%;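 note: 0% = neutral control wells and 100% = reference inhibitor control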
Active calls of the source: *; ? = inconclusive; . = no result shown; ! = not active in a repeat. In the library only some 2.1% were active in any assay of this set; here they are far more common.

SMILES	Shn3 inh set2	PAX8 reporter	FN deposition inh	EWS-Fli inh	aSyn 5UTR inh	LMP1 NFkB inh
COc1ccccc1/C=C/C(=O)c1ccccc1	-33	-83	5	-70	-155	-17
C[C@H](CO)N1C[C@H](C)[C@@H](CN(C)Cc2ccc(Oc3ccccc3)cc2)Oc2ccc(NC(=O)Cc3cn(C)c4ccccc34)cc2CC1=O	.	65*	.	14	.	.
COc1ccc(/C=C/C(=O)c2ccc([N+](=O)[O-])o2)cc1OC	.	112*	35*	62*	?	.
O=S1(=O)c2ccc(Br)cc2N2CC[C@H](C2)N1Cc1ccc(Cl)cc1	18	27	4	66*	.	19
CC(=O)N(C)C[C@@H]1Oc2cc(C#Cc3ccc(F)cc3)ccc2S(=O)(=O)N([C@@H](C)CO)C[C@H]1C	.	1	.	-5	.	.
CC(=O)N1N=C(c2ccco2)CC1c1cccs1 (stereo unspecified)	-12	.	1	.	3	-12
COC(=O)C[C@H]1C[C@H]2c3cc(NS(C)(=O)=O)ccc3O[C@H]2[C@H](CO)O1	.	13	.	7	.	.
CN(C)C(=O)C[C@H]1C[C@H]2c3cc(NC(=O)C4CCOCC4)ccc3O[C@H]2[C@H](CO)O1	.	-7	-3	-5	.	.
COc1ccc(S(=O)(=O)N2c3ccc(F)cc3CCC2C)cc1 (stereo unspecified)	-14	78*	8	41	112*	2
CCCN(C)C[C@@H]1Oc2cc(C#CCC3CCCC3)ccc2S(=O)(=O)N([C@H](C)CO)C[C@H]1C	.	71*	16	43	.	.
CC(=O)NC[C@@H]1[C@@H](c2ccc(-c3cccc(F)c3)cc2)[C@@H](CO)N1C(C)=O	.	9	.	-3	.	.
CSc1ccccc1NC(=O)C(C)N(C)CC(=O)N1CCN(Cc2ccccc2)CC1 (stereo unspecified)	4	-4	0	3	.	72*
Cc1sc2ncn(CC(=O)N3CCC(C(N)=O)CC3)c(=O)c2c1S(=O)(=O)N1CCOCC1	-5	16	0	4	1	46*
C[C@@H]1CN([C@@H](C)CO)C(=O)c2cc(NS(=O)(=O)c3ccc(Cl)cc3)ccc2O[C@@H](C)CCCCO[C@H]1CN(C)Cc1ccc(C(F)(F)F)cc1	.	102*	-4	21	.	.
C[C@H]1CCCCO[C@H](CN(C)C(=O)Nc2ccc(C(F)(F)F)cc2)[C@@H](C)CN([C@@H](C)CO)C(=O)c2cc(NC(=O)Nc3cccc4ccccc34)ccc2O1	.	1	4	-1	.	.
C[C@H](CO)N1C[C@H](C)[C@H](CN(C)C(=O)c2ccccn2)Oc2cc(C#CC3CC3)ccc2S1(=O)=O	.	.	-19	5	.	.
CC12CCC(C(=O)N/N=C/c3ccc(O)cc3O)(OC1=O)C2(C)C (stereo unspecified)	89*	23	2	5	16	18
COc1ccc(CN(C)C[C@@H]2OCCCC[C@@H](C)Oc3ccc(NC(=O)Nc4ccc(C(F)(F)F)cc4)cc3C(=O)N([C@@H](C)CO)C[C@@H]2C)cc1	.	86*	.	70*	.	.
COc1ccc(-n2cccc2/C=C/[N+](=O)[O-])cc1	32	27	-6	25	-58	-4
CC(=O)N[C@@H]1CC[C@H](CCNC(=O)Nc2ccc(C(F)(F)F)cc2)O[C@@H]1CO	.	-1	10	-2	.	.
CCCCCCCCCCn1c2c(c(=N)c3c1CCC3)CCC2	71	.	3	.	71*	?
NC(=O)OCC(COC(N)=O)c1ccccc1	-3	-5	-6	-3	19	68*!
CC1CCc2cccc3c2N1c1cc(C#N)c(C#N)cc1O3 (stereo unspecified)	10	.	.	4	71*	-2
COCC(=O)Nc1ccc2c(c1)C(=O)N(C)C[C@@H](OC)[C@H](C)CN(Cc1ccccn1)[C@H](C)CO2	.	.	7	-5	.	.
COc1ccccc1N(CC(=O)N(CC(C)C)CC(C)C)S(=O)(=O)c1cccs1	7	2	32*	2	-28	4
SMILES	Shn3 inh set2	PAX8 reporter	FN deposition inh	EWS-Fli inh	aSyn 5UTR inh	LMP1 NFkB inh
COC(=O)CCC(=O)Nc1sc(C)c(C)c1C(N)=O	-4	.	.	.	-1	1
CCCNC(=O)C[C@H]1CC[C@@H]2[C@@H](COc3ccc(NC(=O)c4cccc(OC)c4)cc3C(=O)N2C)O1	.	8	-14	-7	.	.
CCCCN1C2=NCCCN2c2ccccc21	1	.	-4	.	13	-8
CN1C(=O)c2cc(NC(=O)c3ccc(F)c(F)c3)ccc2OC[C@@H]2O[C@H](CC(=O)N[C@H]3CCN(Cc4ccccc4)C3)CC[C@@H]21	.	26	-2	5	.	.
COc1cc(N=c2ssnc2Cl)c(OC)cc1Cl	95*!	11	0	6	-12	4
C[C@@H]1CN([C@@H](C)CO)C(=O)c2cc(NC(=O)c3ccncc3)ccc2O[C@@H](C)CCCCO[C@H]1CN(C)S(=O)(=O)c1cn(C)cn1	.	-9	.	-6	.	.
O=[N+]([O-])c1c(NCCCO)cc(SCc2ccco2)c2nonc12	-38	6	2	1	-24	3
COCC(=O)N1C[C@@H](C)[C@@H](OC)CN(C)C(=O)c2ccc(NC(=O)c3ccccc3)cc2OC[C@@H]1C	.	.	12	-9	.	.
Cc1ccc(S(=O)(=O)N(C)C[C@H]2OCCCC[C@H](C)Oc3ccc(N(C)C)cc3C(=O)N([C@H](C)CO)C[C@H]2C)cc1	.	20	-5	-10	.	.
CCCN(CCC)C(=O)c1ccc2c(c1)S(=O)(=O)c1ccccc1C2=O	-2	14	7	18	17	2
C[C@@H]1CCCCO[C@H](CN(C)Cc2ccc(Cl)c(Cl)c2)[C@@H](C)CN([C@H](C)CO)C(=O)c2cc(NC(=O)Nc3ccc(F)cc3)ccc2O1	.	22	.	0	.	.
COCC(=O)N(C)C[C@@H]1Oc2cc(C#CCC3CCCC3)ccc2S(=O)(=O)N([C@@H](C)CO)C[C@@H]1C	.	74*	.	3	.	.
CCCCCc1ccc(-c2ccc(/C=C/C(=O)O)cc2)nc1	21	-76	-17	.	79*	43*
O=C(NCc1ccccc1)C1Cc2c(-c3cccc(F)c3)ccnc2O1 (stereo unspecified)	15	55	-1	67*	.	.
Cc1cc(C)c(S(=O)(=O)/N=C2\C=C(Nc3ccc(C(=O)O)cc3)C(=O)c3ccccc32)c(C)c1	74	?	2	-37	16	9
Oc1ccccc1/C=N/Nc1nc2ccccc2o1	66	-10	7	-51	31	0
Cc1ccc(-c2cnc3c(Cl)c(C)nn3c2)cc1	-15	-78	9	53*	32	33
C[C@@H]1CCCCO[C@H](CN(C)S(=O)(=O)c2ccc(Cl)cc2)[C@H](C)CN([C@@H](C)CO)C(=O)c2cc(NC(=O)NC3CCCCC3)ccc2O1	.	63*	.	6	.	.
CC1(C)N=C(N)N=C(N)N1c1ccc(Oc2ccc(Cl)cc2)c(Cl)c1	46	60*	-7	48	85*	23
